High-throughput results: PubChem, Sanford-Burnham Center for Chemical Genomics
Sampled rows, rich in hits. Any-hit rate of the full collection: about 1.5%.
APJ antagonist: antagonists of human apelin receptor APJ, primary screen, CHO-K1 cells, beta-arrestin complementation, luminescence | P35414 | inhibition, % at 20 µM | 0.32% of 330,000 active | AID 2521, 2010;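 active means inhibition above about 40% at 20 µM, limit read from the data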;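 further: cells challenged with 10 nM apelin-13 agonist together with compound; plate controls were apelin-13 plus DMSO wells for no effect and DMSO wells lacking apelin-13 for full effect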
CCR6 antag: CCR6 receptor antagonists, primary screen, cell-based, CHO-K1, luminescence, beta-arrestin, uHTS; CHO-K1 CCR6 PathHunter beta-arrestin, CCL20-stimulated; inhibition, % at 20 µM; 0.49% of 340,000 active; AID 493098, 2011;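 active means compounds whose inhibition of the agonist-driven luminescence signal at 20 µM reaches about 50%, limit read from the data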;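 further: cells stimulated with CCL20 at 14 nM final; plate controls were DMSO with CCL20 for no effect and DMSO without agonist for full effect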
Target sequence (P51684 whole entry, looked up): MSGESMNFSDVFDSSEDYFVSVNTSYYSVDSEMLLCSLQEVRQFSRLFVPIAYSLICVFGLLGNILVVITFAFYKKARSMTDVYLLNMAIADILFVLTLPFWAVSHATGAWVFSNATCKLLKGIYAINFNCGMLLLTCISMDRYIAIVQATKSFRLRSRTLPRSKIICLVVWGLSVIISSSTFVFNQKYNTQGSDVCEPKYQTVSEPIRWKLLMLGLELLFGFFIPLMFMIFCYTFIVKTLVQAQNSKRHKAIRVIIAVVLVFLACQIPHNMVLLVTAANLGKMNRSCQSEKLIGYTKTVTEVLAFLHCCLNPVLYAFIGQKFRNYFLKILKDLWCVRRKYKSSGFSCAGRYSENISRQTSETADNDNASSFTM
CXCR6 block: CXCR6 receptor inhibitors, primary screen, cell-based, beta-arrestin, luminescence, CHO-K1 PathHunter, 1536-well; C-X-C chemokine receptor type 6 (Homo sapiens), O00574; inhibition, % at 20 µM; 0.36% of 360,000 active; in the data active means inhibition above about 34%, passing the limit was not always enough;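 further: antagonist mode with CXCL16 agonist at 10 nM final; 0% = 10 nM CXCL16 with DMSO and 100% = unstimulated wells without agonist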
EBI2 block: EBI2 receptor antagonists, beta-arrestin recruitment, primary screen, cell-based, luminescence, 7a,25-OHC stimulation, uHTS; G-protein coupled receptor 183 (Homo sapiens), P32249; 7a,25-OHC stimulated; inhibition, % at 5 µM; 0.81% of 360,000 active; AID 651636, 2012; in the data active means inhibition above about 38%;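 further: enzyme fragment complementation signal reports receptor beta-arrestin coupling in cells; 0% = agonist plus DMSO wells and 100% = wells without agonist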
APJ ag: agonists of human apelin receptor APJ, primary screen, CHO-K1 cells, PathHunter beta-arrestin, luminescence; P35414; 0% DMSO wells, 100% apelin; activation, % at 20 µM; 0.11% of 330,000 active; AID 2520, 2010;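 active means activation more than six SD over the plate average, tested at 20 µM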;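 further: 0% = DMSO alone and 100% = apelin-13 at 10 nM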
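Test system – PathHunter CHO-K1 APJ (AGTRL-1) beta-arrestin reporter cells · Input – 1000 cells/well · Compound – single test compound dose, 20 µM final, 1% DMSO · Times – compound stimulation 90 min at 25 °C, detection 60 min · Technique – beta-gal luminescence · Read-out basis – APJ–arrestin association signal · Control set – negative DMSO alone, positive Apelin-13 at 10 nM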
EBI2 antag conf: EBI2 antagonist hit retest, beta-arrestin, confirmation, cell-based, single concentration, luminescence, 7a,25-OHC stimulation | 29% of 2,400 active | shares compounds with EBI2 block | 7a,25-OHC antagonism | inhibition, % at 5 µM;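 active means inhibition of at least 50%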
EBI2 ag: EBI2 agonist activity of antagonist hits, confirmation, counter-screen for EBI2 antagonist project, cell-based, single concentration, agonist mode, luminescence. EBI2-expressing cells, 60 min; 0% vehicle, 100% 7α,25-dihydroxycholesterol control. activation, % at 5 µM. shares compounds with EBI2 block. 2,400 tested, under 10 active;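 active means activation of at least 50%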
bGal cs: E. coli beta-galactosidase enzyme inhibition, confirmation, counter-screen for EBI2 antagonist project, biochemical, luminescence, single concentration; shares compounds with EBI2 block; purified beta-galactosidase, luminescent Galacton Star, 15 min; inhibition, % at 5 µM; 1% of 2,400 active;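 active means replicate-average signal at least 3 plate SD below neutral wells, shown as high inhibition, flagging enzyme-inhibiting false positives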;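 further: 0% = DMSO wells with enzyme and 100% = wells lacking enzyme; higher means stronger loss of beta-gal luminescence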
Active calls of the source: *.

How did COc1cc(-c2ccc3sc(-c4ccsc4)c(C#CCO)c3c2)cc(OC)c1OC do in these assays?
APJ antagonist: -5.0; CCR6 antag: -9.2; CXCR6 block: -11.1; EBI2 block: -1.9; APJ ag: 1.4

How did COc1cccc(-c2cc(C(=O)N3CCN(C(c4ccccc4)c4ccccc4)CC3)no2)c1 do in these assays?
APJ antagonist: -5.9; CCR6 antag: 12.8; CXCR6 block: 11.0; EBI2 block: 86.8*; APJ ag: -0.7; EBI2 antag conf: 80.6*; EBI2 ag: 0.8; bGal cs: -6.3

What do the screens show for `CCOc1ccc(Br)cc1S(=O)(=O)Nc1ccc(NC(=O)c2ccccc2C)cc1`?
APJ antagonist: -2.4; CCR6 antag: -12.0; CXCR6 block: 5.9; EBI2 block: -11.4; APJ ag: -0.6

How did COc1cc(CN2C[C@@H](CO)O[C@@H](n3cnc4c(NCCN(C)C)ncnc43)C2)cc(OC)c1OC do in these assays?
CXCR6 block: -1.0; EBI2 block: -3.9

What do the screens show for `CC(C)C[C@H]1CN(CCCC[C@@H]2CNC(=O)C(=O)N2CC2CCCCC2)C(=O)C(=O)N1Cc1ccccc1`?
CXCR6 block: -0.4; EBI2 block: 0.0

Results for O=C(COc1ccccc1)Nc1ccc(S(=O)(=O)Nc2ccccn2)cc1 ?
APJ antagonist: -6.2; CCR6 antag: 6.9; CXCR6 block: 0.4; EBI2 block: -6.3; APJ ag: 2.2

How did COC(=O)c1[nH]c(=O)c2ccccc2c1OCc1ccccc1 do in these assays?
APJ antagonist: 8.3; CCR6 antag: 6.1; CXCR6 block: 5.5; EBI2 block: -1.1; APJ ag: 2.3

What do the screens show for `COc1ccc(NC(=S)NC(=O)/C=C/c2ccccc2)cc1`?
APJ antagonist: -32.5; CCR6 antag: -14.1; CXCR6 block: -8.0; EBI2 block: -11.2; APJ ag: 7.2

How did COc1cccc(/C=C/C(=O)N2CCN(S(=O)(=O)c3ccccc3)CC2)c1 do in these assays?
CXCR6 block: 2.4; EBI2 block: 89.9*; EBI2 antag conf: 62.5*; EBI2 ag: 0.1; bGal cs: -15.7

How did N#Cc1ccc(OCC(O)CN2CCN(CC(O)COc3ccc(C#N)cc3)CC2)cc1 (stereo not given) do in these assays?
APJ antagonist: 8.3; CCR6 antag: -1.1; CXCR6 block: 8.3; EBI2 block: 14.7; APJ ag: 0.4

How did COc1ccc(C(NC(C)=O)c2cc(Cl)c3cccnc3c2O)cc1 (stereo not given) do in these assays?
APJ antagonist: -4.0; CCR6 antag: 14.2; CXCR6 block: 7.2; EBI2 block: 2.1; APJ ag: -2.3

Results for CC1CCN(C2=NC(=O)/C(=C/c3cn(-c4ccccc4)nc3-c3cccc(S(=O)(=O)N(C)C)c3)S2)CC1 ?
APJ antagonist: 30.7; CCR6 antag: 13.9; CXCR6 block: 21.3; EBI2 block: 47.6*; APJ ag: -3.0; EBI2 antag conf: 40.0; EBI2 ag: -0.7; bGal cs: -14.2

Results for COc1ccc([C@H]2CC(=O)C=C(c3cccc4c3sc3ccccc34)C2)cc1OC ?
APJ antagonist: -16.7; CCR6 antag: 15.0; CXCR6 block: 0.6; EBI2 block: 59.2*; APJ ag: -2.4; EBI2 antag conf: 15.8; EBI2 ag: -0.1; bGal cs: -13.4

Results for CN1C(=O)[C@@](O)(CC(=O)c2ccccc2)c2cc(Br)ccc21 ?
EBI2 block: 1.7

How did O=C(c1cc2ccccc2o1)N1CCN(c2ccccc2Cl)CC1 do in these assays?
APJ antagonist: 13.2; CCR6 antag: 10.2; CXCR6 block: -3.8; EBI2 block: 86.1*; APJ ag: 0.8; EBI2 antag conf: 67.3*; EBI2 ag: -0.5; bGal cs: -13.0
